Test results: ChEMBL document CHEMBL4665800, “Biased Agonism at Nociceptin/Orphanin FQ Receptors: A Structure Activity Study on N/OFQ(1-13)-NH” (J Med Chem, 2020)
Starred links: 1 amine or outer side, 2 acyl side, 3 side chain; linkers in the order of their positions; H or OH if unused. Positions of bridges follow the written chain, without caps; N, C: chain ends. Non-standard residues stand in square brackets, D forms with d. Residues, ends and D or L forms follow the SMILES beside them. Chains are numbered I, II in the order given. *: point of attachment. X1 = CCCCCCCCCCCCCCCC(=O)NCCCN1C(=O)CC(*)C1=O; X2 = O=C1CC([*:1])C(=O)N1CCCC(=O)[*:2]; Ac5c = NC1(C(=O)O)CCCC1; Ac3c = NC1(C(=O)O)CC1; Aib = CC(C)(N)C(=O)O

What was measured:
[1] = biological target: T1, Nociceptin receptor (Homo sapiens, UniProt P41146); experiment: Bias factor, selectivity for agonist activity at NOP (unknown origin) expressed in HEK293 cell membranes co-expressing beta-arrestin2-RGFP protein assessed as induction of beta-arrestin2 activation to agonist activity at NOP (unknown origin) expressed in HEK293 cell membranes co-expressing Gbeta1-RGFP protein assessed as induction of G protein activation; assay type: cell-based
Summary of the method: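 Concentration–response curves in the NOP G protein and β-arrestin 2 BRET assays were fitted to the Black–Leff operational model. Mean of at least five experiments with 95% confidence limits.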

[2] = biological target: T1, Nociceptin receptor; experiment: Agonist activity at NOP (unknown origin) […] assessed as induction of beta-arrestin2 activation incubated for 15 mins by BRET assay; assay type: cell-based, HEK293
[3] = biological target: T1, Nociceptin receptor; experiment: Agonist activity at NOP (unknown origin) expressed in HEK293 cell membranes co-expressing Gbeta1-RGFP protein assessed as induction of G protein activation incubated for 15 mins by BRET assay; assay type: cell-based
Summary of the method: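 Membranes (3 μg protein) from HEK293 cells stably co-expressing NOP-RLuc and Gβ1-RGFP, in DPBS. Coelenterazine 5 μM final; ligands in PBS–BSA 0.01%. BRET ratio (RGFP 510 nm / RLuc 460 nm) read 15 min after agonist, room temperature. Values are vehicle-subtracted stimulated BRET ratio. Mean of five experiments in duplicate.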

T1 sequence (P41146 whole entry): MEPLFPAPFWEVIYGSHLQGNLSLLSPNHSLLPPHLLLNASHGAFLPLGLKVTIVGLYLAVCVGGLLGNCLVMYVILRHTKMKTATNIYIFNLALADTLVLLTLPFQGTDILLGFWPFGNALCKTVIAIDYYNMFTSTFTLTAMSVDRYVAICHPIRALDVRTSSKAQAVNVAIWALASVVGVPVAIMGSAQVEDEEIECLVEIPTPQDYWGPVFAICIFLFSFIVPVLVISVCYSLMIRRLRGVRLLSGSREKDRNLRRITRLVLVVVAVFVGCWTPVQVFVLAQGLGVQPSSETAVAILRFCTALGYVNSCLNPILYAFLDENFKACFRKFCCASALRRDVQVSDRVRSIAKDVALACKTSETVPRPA

| Molecule | Selectivity Index [1] | EC50 [2] [nM] | EC50 [3] [nM] |
| --- | --- | --- | --- |
| C[C@H](NC(=O)CNC(=O)[C@@H](NC(=O)[C@H](Cc1ccccc1)NC(=O)CNC(=O)CNC(=O)[C@@H](N)Cc1ccccc1)[C@@H](C)O)C(=O)N[C@@H](CCCNC(=N)N)C(=O)N[C@@H](CCCCN)C(=O)N[C@@H](CO)C(=O)N[C@@H](C)C(=O)N[C@@H](CCCNC(=N)N)C(=O)N[C@@H](CCCCN)C(=O)N[C@@H](CSC1CC(=O)N(CCCC(=O)N[C@@H](CCCCN)C(=O)N[C@@H](CCCCN)C(=O)N[C@@H](CCCCN)C(=O)N[C@@H](CCCCN)C(=O)N[C@@H](CCCCN)C(=O)N[C@@H](CCCCN)C(N)=O)C1=O)C(N)=O (some centres undefined) | 0.83 | 6.03 | 0.0871 |
| CCCCCCCCCCCCCCCC(=O)NCCCN1C(=O)CC(SC[C@H](NC(=O)[C@H](CCCCN)NC(=O)[C@H](CCCNC(=N)N)NC(=O)[C@H](C)NC(=O)CNC(=O)[C@@H](NC(=O)[C@H](Cc2ccccc2)NC(=O)CNC(=O)CNC(=O)[C@@H](N)Cc2ccccc2)[C@@H](C)O)C(=O)N[C@@H](C)C(=O)N[C@@H](CCCNC(=N)N)C(=O)N[C@@H](CCCCN)C(N)=O)C1=O (some centres undefined) (H-FGGFTGARKC(X1)ARK-NH2) | 0.91 | 19.1 | 0.288 |
| CCCCCCCCCCCCCCCC(=O)NCCCN1C(=O)CC(SC[C@H](NC(=O)[C@H](C)NC(=O)[C@H](CO)NC(=O)[C@H](CCCCN)NC(=O)[C@H](CCCNC(=N)N)NC(=O)[C@H](C)NC(=O)CNC(=O)[C@@H](NC(=O)[C@H](Cc2ccccc2)NC(=O)CNC(=O)CNC(=O)[C@@H](N)Cc2ccccc2)[C@@H](C)O)C(=O)N[C@@H](CCCCN)C(N)=O)C1=O (some centres undefined) (H-FGGFTGARKSAC(X1)K-NH2) |  | 22.4 | 0.525 |
| CCCCCCCCCCCCCCCC(=O)NCCCN1C(=O)CC(SC[C@H](NC(=O)[C@H](CCCNC(=N)N)NC(=O)[C@H](C)NC(=O)[C@H](CO)NC(=O)[C@H](CCCCN)NC(=O)[C@H](CCCNC(=N)N)NC(=O)[C@H](C)NC(=O)CNC(=O)[C@@H](NC(=O)[C@H](Cc2ccccc2)NC(=O)CNC(=O)CNC(=O)[C@@H](N)Cc2ccccc2)[C@@H](C)O)C(N)=O)C1=O (some centres undefined) (H-FGGFTGARKSARC(X1)-NH2) | 0.7 | 55 | 1.26 |
| CCCCCCCCCCCCCCCC(=O)NCCCN1C(=O)CC(SC[C@H](NC(=O)[C@H](CO)NC(=O)[C@H](CCCCN)NC(=O)[C@H](CCCNC(=N)N)NC(=O)[C@H](C)NC(=O)CNC(=O)[C@@H](NC(=O)[C@H](Cc2ccccc2)NC(=O)CNC(=O)CNC(=O)[C@@H](N)Cc2ccccc2)[C@@H](C)O)C(=O)N[C@@H](CCCNC(=N)N)C(=O)N[C@@H](CCCCN)C(N)=O)C1=O (some centres undefined) (H-FGGFTGARKSC(X1)RK-NH2) | 1.11 | 34.7 | 0.437 |
| C[C@H](NC(=O)CNC(=O)[C@@H](NC(=O)[C@H](Cc1ccccc1)NC(=O)CNC(=O)CNC(=O)[C@@H](N)Cc1ccccc1)[C@@H](C)O)C(=O)N[C@@H](CCCNC(=N)N)C(=O)N[C@@H](CCCCN)C(=O)N[C@@H](CO)C(=O)NC1(C(=O)N[C@@H](CCCNC(=N)N)C(=O)N[C@@H](CCCCN)C(N)=O)CCCC1 (H-FGGFTGARKS[Ac5c]RK-NH2) | 0.31 |  |  |
| C[C@H](NC(=O)CNC(=O)[C@@H](NC(=O)[C@H](Cc1ccccc1)NC(=O)CNC(=O)CNC(=O)[C@@H](N)Cc1ccccc1)[C@@H](C)O)C(=O)N[C@@H](CCCNC(=N)N)C(=O)N[C@@H](CCCCN)C(=O)N[C@@H](CO)C(=O)NC(C)(C)C(=O)N[C@@H](CCCNC(=N)N)C(=O)N[C@@H](CCCCN)C(N)=O (H-FGGFTGARKS[Aib]RK-NH2) | 0.29 |  |  |
| C[C@H](NC(=O)[C@H](CO)NC(=O)[C@H](CCCCN)NC(=O)[C@H](CCCNC(=N)N)NC(=O)C1(NC(=O)CNC(=O)[C@@H](NC(=O)[C@H](Cc2ccccc2)NC(=O)CNC(=O)CNC(=O)[C@@H](N)Cc2ccccc2)[C@@H](C)O)CC1)C(=O)N[C@@H](CCCNC(=N)N)C(=O)N[C@@H](CCCCN)C(N)=O (H-FGGFTG[Ac3c]RKSARK-NH2) | 0.4 |  |  |
| C[C@H](NC(=O)[C@H](CO)NC(=O)[C@H](CCCCN)NC(=O)[C@H](CCCNC(=N)N)NC(=O)C1(NC(=O)CNC(=O)[C@@H](NC(=O)[C@H](Cc2ccccc2)NC(=O)CNC(=O)CNC(=O)[C@@H](N)Cc2ccccc2)[C@@H](C)O)CCCC1)C(=O)N[C@@H](CCCNC(=N)N)C(=O)N[C@@H](CCCCN)C(N)=O (H-FGGFTG[Ac5c]RKSARK-NH2) | 0.08 |  |  |
| C[C@H](NC(=O)CCCN1C(=O)CC(SC[C@H](NC(=O)[C@H](CCCCN)NC(=O)[C@H](CCCNC(=N)N)NC(=O)[C@H](C)NC(=O)[C@H](CO)NC(=O)[C@H](CCCCN)NC(=O)[C@H](CCCNC(=N)N)NC(=O)[C@H](C)NC(=O)CNC(=O)[C@@H](NC(=O)[C@H](Cc2ccccc2)NC(=O)CNC(=O)CNC(=O)[C@@H](N)Cc2ccccc2)[C@@H](C)O)C(N)=O)C1=O)C(=O)N[C@@H](CC(=O)O)C(=O)N[C@@H](C)C(=O)N[C@@H](CC(=O)O)C(=O)N[C@@H](C)C(=O)N[C@@H](CC(=O)O)C(=O)N[C@@H](C)C(=O)N[C@@H](CC(=O)O)C(=O)N[C@@H](C)C(=O)N[C@@H](CC(=O)O)C(=O)N[C@@H](C)C(=O)N[C@@H](CC(=O)O)C(N)=O (some centres undefined) (I: H-FGGFTGARKSARKC-NH2 / II: ADADADADADAD-NH2; linker I:14-II:N via X2) | 0.51 | 93.3 | 24 |
| C[C@H](NC(=O)CCCN1C(=O)CC(SC[C@H](NC(=O)[C@H](CCCCN)NC(=O)[C@H](CCCNC(=N)N)NC(=O)[C@H](C)NC(=O)[C@H](CO)NC(=O)[C@H](CCCCN)NC(=O)[C@H](CCCNC(=N)N)NC(=O)[C@H](C)NC(=O)CNC(=O)[C@@H](NC(=O)[C@H](Cc2ccccc2)NC(=O)CNC(=O)CNC(=O)[C@@H](N)Cc2ccccc2)[C@@H](C)O)C(N)=O)C1=O)C(=O)N[C@@H](Cc1cnc[nH]1)C(=O)N[C@@H](C)C(=O)N[C@@H](Cc1cnc[nH]1)C(=O)N[C@@H](C)C(=O)N[C@@H](Cc1cnc[nH]1)C(=O)N[C@@H](C)C(=O)N[C@@H](Cc1cnc[nH]1)C(=O)N[C@@H](C)C(=O)N[C@@H](Cc1cnc[nH]1)C(=O)N[C@@H](C)C(=O)N[C@@H](Cc1cnc[nH]1)C(N)=O (some centres undefined) (I: H-FGGFTGARKSARKC-NH2 / II: AHAHAHAHAHAH-NH2; linker I:14-II:N via X2) | -0.05 | 9.33 | 7.94 |
| C[C@H](NC(=O)CCCN1C(=O)CC(SC[C@H](NC(=O)[C@H](CCCCN)NC(=O)[C@H](CCCNC(=N)N)NC(=O)[C@H](C)NC(=O)[C@H](CO)NC(=O)[C@H](CCCCN)NC(=O)[C@H](CCCNC(=N)N)NC(=O)[C@H](C)NC(=O)CNC(=O)[C@@H](NC(=O)[C@H](Cc2ccccc2)NC(=O)CNC(=O)CNC(=O)[C@@H](N)Cc2ccccc2)[C@@H](C)O)C(N)=O)C1=O)C(=O)N[C@@H](CCCCN)C(=O)N[C@@H](C)C(=O)N[C@@H](CCCCN)C(=O)N[C@@H](C)C(=O)N[C@@H](CCCCN)C(=O)N[C@@H](C)C(=O)N[C@@H](CCCCN)C(=O)N[C@@H](C)C(=O)N[C@@H](CCCCN)C(=O)N[C@@H](C)C(=O)N[C@@H](CCCCN)C(N)=O (some centres undefined) (I: H-FGGFTGARKSARKC-NH2 / II: AKAKAKAKAKAK-NH2; linker I:14-II:N via X2) | 1.18 | 17.4 | 0.794 |
| H-FGGFNGARKSARK-NH2 |  | 27.5 | 9.33 |
